# Assay results taken from article PMC6265067 (Nature, 2018).
# T1: D14 (Oryza sativa subsp. japonica, UniProt Q10QA5)
# T1 sequence (Q10QA5 52-318): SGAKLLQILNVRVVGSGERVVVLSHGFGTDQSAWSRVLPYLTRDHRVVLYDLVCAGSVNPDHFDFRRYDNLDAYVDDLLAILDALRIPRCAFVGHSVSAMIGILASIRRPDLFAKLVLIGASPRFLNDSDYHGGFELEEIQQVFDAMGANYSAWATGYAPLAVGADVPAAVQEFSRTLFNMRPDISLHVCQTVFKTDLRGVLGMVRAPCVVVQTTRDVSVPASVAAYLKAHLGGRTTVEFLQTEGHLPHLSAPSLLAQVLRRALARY
# Key:
# D53-D2 / D14 = experiment: AlphaScreen assay of D53-D2-D14 interaction; assay type: binding, O. sativa; settings: DMSO control, mean ± s.d. of biological triplicates
# Procedure, shortened: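 AlphaScreen proximity read. The GST-tagged partner sits on glutathione donor beads and the His-tagged partner on anti-6xHis acceptor beads (5 μg/ml each). Uses 100–500 nM D14 or D53 and 1 μM ASK1-D3 in 50 mM MES pH 6.5, 150 mM NaCl, 1 mM DTT, 0.1 mg/ml BSA. Excitation 680 nm, emission 520–620 nm. Peptide reactions carry matched DMSO; DMSO-only serves as control.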
# D14 / D53-D2 = experiment: GST-pulldown of D14 and D53-D2 in the presence of D3-CTH; assay type: binding, O. sativa; settings: in the presence of GR24, repeated thrice
# Procedure, shortened: (§1)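 GST-tagged bait (~20–40 μg) and His-tagged or untagged prey (~10–25 μg) were incubated with GST beads for 30 min at 4 °C in 40 mM Tris-HCl pH 7, 100 mM NaCl, 2 mM DTT, 0.01% BSA. GR24 was at 20–100 μM with acetone as control. Beads were washed in 250 mM NaCl buffer with 0.01% Tween 20 and eluted with SDS sample buffer or 5 mM glutathione. Read-out: SDS-PAGE with Ponceau or anti-GST/anti-His Western.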
# D14 [1] = biological target: T1, D14; experiment: AlphaScreen competition of D3-CTH peptide with His-D3 for binding GST-D14; design: species or system O. sativa; settings: 10 μM GR24 (saturating), dose-dependent, 50 mM MES pH 6.5, 150 mM NaCl, 1 mM DTT, 0.1 mg/ml BSA, mean ± s.d. of biological triplicates
# AtSMXL7-YFP = experiment: SMXL7-YFP level in tobacco epidermal cells; assay type: cell-based, Arabidopsis thaliana, expressed in Nicotiana benthamiana; settings: co-expressed with D14-CTH-mCherry; 10 μM GR24, 120 min; n=7 nuclei; p = 4.401×10^−2
# D14 / D3 = experiment: AlphaScreen assay of GST-D14 / His-D3 interaction in response to GR24; assay type: binding, O. sativa; settings: increasing GR24, pH 6.5, mean ± s.d. of biological triplicates
# Procedure, shortened: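 GST-D14 is held on glutathione donor beads and His-D3 (ASK1-D3 complex, 1 μM) on anti-6xHis acceptor beads, both at 5 μg/ml. D14 at 100–500 nM. Buffer is 50 mM MES, 150 mM NaCl, 1 mM DTT, 0.1 mg/ml BSA. GR24 is titrated. Signal is read at 520–620 nm after 680 nm excitation, averaged over three experiments.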
# D14-D3-ASK1 = assay type: binding, O. sativa (ASK1: A. thaliana); settings: for complex formation with D14-D3-ASK1: in the presence of GR24 (100–200 μM)
# Procedure, shortened: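 Purified proteins (20–50 μM) were preincubated for 1 h at 4 °C with 100–200 μM GR24, or with acetone as control, in 20 mM HEPES pH 7.0, 150 mM NaCl, 2 mM DTT. Samples were run on Superdex-200 Increase 10/300 at 0.5 mL/min. Fractions of 0.5 ml were analysed by SDS-PAGE with Coomassie staining; repeated at least three times.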
# D53 = D53 stability in a reconstituted cell-free system; assay type: biochemical, O. sativa (extract: Arabidopsis seedlings); settings: max2–1 seedling extract; 10 μM GR24; 22 °C
# D14 [2] = biological target: T1, D14; experiment: YLG hydrolysis assay; assay type: biochemical, O. sativa
# Procedure, shortened: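 Recombinant rice D14 (residues 52–318, SUMO tag cleaved) at 1–2 μg, with co-expressed ASK1-D3 complex and D53-D2, plus YLG. Buffer is 50 mM MES pH 6.5, 150 mM NaCl, 1 mM DTT under plate seal. Fluorescence (ex 480/em 520 nm) is read every 10 s over 50–60 min and converted to fluorescein concentration via a standard curve before curve fitting. Repeated at least three times.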
# D14 [3] = biological target: T1, D14; experiment: Pull-down assay with GST-tagged D53-N, D53-D1 or D53-D2 and His-D14; assay type: binding, O. sativa; settings: GST-tagged D53 domains, GR24
# Procedure, shortened: as §1
molecule,measurement,setting,value
"D3_693–707: 15aa D3 peptide (ENDLMFTEMRAESWL; UniProt Q5VMP0 693-707, looked up, fragment)",promotion of D53-D2-D14 interaction,D53-D2 / D14,did not stimulate binding
"D3-CTH peptide: 28 amino acids D3-CTH peptide (28aa, D3_693–720), O. sativa (ENDLMFTEMRAESWLRFEVQLNSRQIDD; UniProt Q5VMP0 693-720, looked up, fragment)",stimulation of D14 and D53-D2 pulling down each other,D14 / D53-D2,able to stimulate D14 and D53-D2 to pull down each other in the presence of GR24
same,promotion of D53-D2-D14 interaction,D53-D2 / D14,elicited the same effect in a dose-dependent manner
same,competition with D3 for binding D14,D14 [1],able to compete with D3 for binding D14
CC1=C[C@H](O/C=C2/C(=O)O[C@@H]3c4ccccc4C[C@H]23)OC1=O [GR24],SMXL7 reduction upon GR24 treatment,AtSMXL7-YFP,11.8%
same,D3-D14 interaction,D14 / D3,GR24-dependent D3-D14 interaction
"D3_708–720: 13aa D3 peptide (RFEVQLNSRQIDD; UniProt Q5VMP0 708-720, looked up, fragment)",promotion of D53-D2-D14 interaction,D53-D2 / D14,did not stimulate binding
"CCOC(=O)c1ccccc1-c1c2ccc(=O)cc-2oc2cc(OC3C=C(C)C(=O)O3)ccc12 (stereo not shown) [YLG, Yoshimulactone Green, reference compound]","complex assembly among D14, D3-ASK1 and D53-D2","D14-D3-ASK1; Superdex-200, in the presence of YLG","can induce complex assembly among D14, D3-ASK1, and the D53-D2 domain"
"C-terminally truncated D3 mutant protein: D3ΔCTH (O. sativa, residues 1–693) co-expressed with ASK1 (protein, UniProt Q5VMP0 1-693, looked up, fragment, co-expressed with ASK1) MAEEEEVEEGRSSSSAILDLPEPLLLHILSFLTDVRSRHRAALACGRMRAAERATRSELSLRGDPRSPGFLFLSHAFRFPALEHLDLSLVSPWGHPLLSSVPPCGGGGGGAPSASSSSGMNVYHPEAISEQNAFIAARLAGCFPAVTSLAVYCRDPTTLANLTPHWQASLRRVKLVRWHQRPPTLPDGADLEPLLETCAALRELDLSEFYCWTEDVVRALTTHPSATAALTHLDLGLAAATDGFKSSELGPIAASCPNLRKLVAPCLFNPRFSDCVGDDALLSLATSCPRLTVLRLSEPFEAAANIQREEAAITVAGLVAFFAALPALEDFTMDLQHNVLEAAPAMEALARRCPRIKFLTLGSFQGLCKASWLHLDGVAVCGGLESLYMKNCQDLTDASLAAIGRGCRRLAKFGIHGCDLVTSAGIRRLAFTLRPTLKEVTVLHCRLLHTAECLTALSPIRDRIESLEINCVWNTTEQPCSVANGTTTECDPEDDELGEVYESAAKKCRYMEFDDLGSWEMLRSLSLWFSAGQLLSPLISAGLDSCPVLEEISIKVEGDCRTCPRPAPRTIFGLSDLAGFPVLAKMKLDLSEAVGYALTAPTGQMDLSLWERFYLHGIESLQTLYELDYWPPQDKDVHHRSLTLPAVGLIQRCVGLRKLFIHGTTHEHFMTFFLSIPNLRDMQLREDYYPAPE",restoration of D53-degrading activity of max2–1 extracts,D53,nor restore the D53 degradation activity of the max2–1 extracts
same,ternary complex with D14 and D53-D2,"D14-D3-ASK1; sizing column, D14-GR24, D53-D2",could neither form a ternary complex with D14 and D53-D2 on a sizing column
"D53: Full length D53 (O. sativa), expressed as a GST fusion protein (protein, left off: GST, end not stated, kept) MPTPVAAARQCLSPAAVPALDAAVASSRRRAHAQTTSLHLISSLLAPPAPPLLRDALARARSAAYSPRVQLKALDLCFAVSLDRLPSVSASSSSSGAADEPPVSNSLMAAIKRSQANQRRNPDTFHFYHQAATAQTPAAVKVELSHLVLAILDDPVVSRVFAEAGFRSGDIKLAILRPAPPMPLLGRLPTRTRPPPLFLCSFAAADDADVPSPAGNLAGAGEENCRRIAEILSRGRNPMLVGVGAASAADDFAAASPYRIIHVDPNTIDRSDLGVAAAMASATSGLIISIGDLKQLVPDEDAEAQEKGRRVVAEVTRVLETHSKVGRVWVMGWSATYETYLAFLSKFPLVDKDWDLQLLPITAVHAAATAGPAAAAAGLMPPATTVAAFSKPAASLMDSFVPFGGFLCDNYEENSLTANSCPQALRCQQCNDKYEQEVATIISASGITAEDHHQGGLPSLLQNGSMMGPNNGFDPVKARDDRMVLNSKILNLRKKWNEYCLRLHQDHQRINRDPYKPFPRYIGVPTDKERSANSSKGSESVGVQKDVIKPCAVSAVHSSSTARPISSPSVTNKRNEDLVLNLQARHSKSDENLQERGMQSQHGTLSNVDNPDDHVSPSSAAPVETDLVLGTPRECSSKGSSSTCSKRVEDSERSVHLVPKKVDDLNLKHPQLSVQPNSCSWSSINVGKTSHSTLHSVASGGFSAFGQWQKRSPLAAQNSDLSNYKLLVERLFKVVGRQEEALSAICESIVRCRSTESRRGPNRNDIWLCFHGSDSMAKKRIAVALAELMHGSKDNLIYLDLNLQDWDDSSFRGKTGIDCIVEQLSKKRQSVLFLDNIDRADCLVQDSLSDAIKSGRFQDMRGKVVDINDSIVVLSRSMIQGSKNGLEEGLSFSEEKILATRGHRLKILVEPGRAITSGCPSGKVVVSPRHFLTKIQASLCSGSISKRKLSISDDQEKLQESPSSSKRLHRTSSVPFDLNLPVDEDEPLDADDDSSSHENSYGNTEKSIDALLHSVDGSINFKPFDFDKLADDMLQEFSNILRKNLGSECMLEIDVGAMEQILAAAWKSEEDRKPVPTWLEQVFARSLDELKLKRKHVSSSTLRLVACEDTVPAVKGDGLGVLLPPRIILDC",effect on D14 inhibited by D3 C-terminal peptide,"D14 [2]; D14 + D3-CTH, initial reaction and slow linear phase",robustly blocked the inhibition of the enzymatic activity of D14 by the D3 C-terminal peptide
same,complex formation with D14-D3-ASK1,D14-D3-ASK1; Superdex-200,can form a stable complex with D14-D3-ASK1 in the presence of GR24
"D53 D2 domain: D53 D2 domain (D53-D2, 718–1,131) (protein, left off: GST, end not stated, kept) NSDLSNYKLLVERLFKVVGRQEEALSAICESIVRCRSTESRRGPNRNDIWLCFHGSDSMAKKRIAVALAELMHGSKDNLIYLDLNLQDWDDSSFRGKTGIDCIVEQLSKKRQSVLFLDNIDRADCLVQDSLSDAIKSGRFQDMRGKVVDINDSIVVLSRSMIQGSKNGLEEGLSFSEEKILATRGHRLKILVEPGRAITSGCPSGKVVVSPRHFLTKIQASLCSGSISKRKLSISDDQEKLQESPSSSKRLHRTSSVPFDLNLPVDEDEPLDADDDSSSHENSYGNTEKSIDALLHSVDGSINFKPFDFDKLADDMLQEFSNILRKNLGSECMLEIDVGAMEQILAAAWKSEEDRKPVPTWLEQVFARSLDELKLKRKHVSSSTLRLVACEDTVPAVKGDGLGVLLPPRIILDC",binding D14,D14 [3],solely responsible for binding D14 in a GR24-dependent manner
same,effect on D3-ASK1-arrested D14 kinetics,"D14 [2]; D14 + ASK1-D3, D53-D2 at two concentrations",little change in the enzymatic kinetics
same,complex formation with D14-D3-ASK1,D14-D3-ASK1; Superdex-200,can form a stable complex with D14-D3-ASK1 in the presence of GR24
same,requirement for stable association with D14,"D14-D3-ASK1; Superdex-200, ± ASK1-D3, GR24",stably associated with D14 only in the presence of D3 and GR24
